Test [1] deals with T1, C5a anaphylatoxin chemotactic receptor 1 (Homo sapiens, UniProt P21730).
T1 sequence (P21730 whole entry): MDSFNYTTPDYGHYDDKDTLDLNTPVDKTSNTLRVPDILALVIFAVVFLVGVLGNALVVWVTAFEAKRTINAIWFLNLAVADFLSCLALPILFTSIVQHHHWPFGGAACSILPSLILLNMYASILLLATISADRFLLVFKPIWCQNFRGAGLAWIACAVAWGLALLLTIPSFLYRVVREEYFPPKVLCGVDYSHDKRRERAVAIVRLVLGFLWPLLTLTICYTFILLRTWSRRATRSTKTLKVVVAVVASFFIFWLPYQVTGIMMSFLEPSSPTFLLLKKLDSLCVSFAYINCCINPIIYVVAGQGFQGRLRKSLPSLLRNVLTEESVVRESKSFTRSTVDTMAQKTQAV
The test can be described thus: Ability to inhibit binding of radiolabeled C5a anaphylatoxin to intact membrane bound receptor from human neutrophils. The method, boiled down:
(§1)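 Buffer was HBSS with 10 mM pMSF and 0.5% BSA, HEPES pH 7.2. Compounds were added from 1% aqueous DMSO. Filtration used polyethyleneimine-soaked GF filters, read by gamma counting. Nonspecific binding was set with ≥20 ng unlabeled C5a. IC50 came from a four-parameter logistic fit.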

The species entered for test [2] is Homo sapiens. Description: Compound was tested for the inhibition of C5a- induced human neutrophil activation. It is filed as functional. The method, boiled down:
(§2)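 Freshly isolated human PMN (Ficoll-Hypaque, erythrocytes lysed with NH4Cl/EDTA/KHCO3), 4×10^5/mL in HBSS. Preincubated with compound or 1% aqueous DMSO 20 min at 37 °C, then cytochalasin B (5 μg/mL final) 5 min. Stimulated 5 min at 37 °C with C5a or fMLF, or no stimulus for nonspecific release. MPO read with dimethoxybenzidine/H2O2 at pH 6.0, azide-quenched at 2 min, A450. Duplicate or triplicate.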

The species entered for test [3] is Homo sapiens. Description: Compound was tested for the inhibition of fMLF- induced human neutrophil activation. It is filed as functional. In outline:
as §2

A further test deals with T2, Myeloperoxidase (Homo sapiens, UniProt P05164).
T2 sequence (P05164 whole entry): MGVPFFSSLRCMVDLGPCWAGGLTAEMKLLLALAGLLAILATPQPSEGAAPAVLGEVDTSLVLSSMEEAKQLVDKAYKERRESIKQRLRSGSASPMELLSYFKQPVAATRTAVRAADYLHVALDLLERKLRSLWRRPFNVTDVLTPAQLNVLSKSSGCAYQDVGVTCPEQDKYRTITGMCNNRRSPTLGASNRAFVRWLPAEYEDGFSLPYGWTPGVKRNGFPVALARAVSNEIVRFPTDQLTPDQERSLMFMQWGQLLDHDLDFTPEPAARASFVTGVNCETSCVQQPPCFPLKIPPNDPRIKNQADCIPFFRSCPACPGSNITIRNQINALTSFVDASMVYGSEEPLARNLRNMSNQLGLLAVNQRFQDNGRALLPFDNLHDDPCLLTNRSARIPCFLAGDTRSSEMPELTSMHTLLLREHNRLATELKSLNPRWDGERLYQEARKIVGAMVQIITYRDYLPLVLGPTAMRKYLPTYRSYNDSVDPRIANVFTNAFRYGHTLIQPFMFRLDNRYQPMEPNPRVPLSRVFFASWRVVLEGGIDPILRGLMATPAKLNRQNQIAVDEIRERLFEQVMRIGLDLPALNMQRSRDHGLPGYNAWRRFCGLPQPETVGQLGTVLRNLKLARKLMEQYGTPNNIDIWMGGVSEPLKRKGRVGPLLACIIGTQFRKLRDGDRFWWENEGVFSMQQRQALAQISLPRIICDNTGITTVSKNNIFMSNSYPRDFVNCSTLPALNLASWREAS
The test can be described thus: Compound was tested for the induction of nonspecific myeloperoxidase (MPO) release. Type of test: functional. In outline: as §2

The target of test [4] is T1, C5a anaphylatoxin chemotactic receptor 1. The test can be described thus: Compound was tested for its ability to inhibit binding of radiolabeled C5a anaphylatoxin chemotactic receptor to intact membrane bound receptor from human neutrophils.; insoluble. In outline: as §1

Usually pIC50 stands for the IC50 on a negative log10 scale, so that one unit is a factor of ten. Lower therefore signals a high IC50. The term EC50 denotes the concentration that produces a half-maximal response. Low readings indicate greater potency, high ones weaker potency. As a reminder, the pEC50 is the EC50 on a negative log10 scale, so that one unit is a factor of ten.

pEC50, pIC50: −log10 of the molar value. Converted amounts (≈) assume the structure as drawn.

In test [1], `Cc1cc(NCc2ccccc2)c2cc(NC(=O)C(=O)Nc3ccc4nc(C)cc(NCc5ccccc5)c4c3)ccc2n1` gave a pIC50 below 4.06. The compound `Cc1cc(N)c2cc(NC(=O)CCCCC(=O)Nc3ccc4nc(C)cc(N)c4c3)ccc2n1` gave a pIC50 in test [1] below 3.96. In the case of `Cc1cc(N)c2cc(NC(=O)C(=O)Nc3ccc4nc(C)cc(N)c4c3)ccc2n1`, the EC50 in the test filed under Homo sapiens [2] worked out at 4 mg/L (≈ 9.99 µM). The pIC50 in test [1] was 5.30.

As for `Cc1cc(N)c2cc(NC(=O)/C=C/c3ccccc3C(F)(F)F)ccc2n1`, the 50% effective concentration (EC50) in the test listed under Homo sapiens [2] and in the test filed under Homo sapiens [3] was 4 mg/L (≈ 10.8 µM) throughout. In test [1], the pIC50 was 4.62. The compound `Cc1cc(N)c2cc(C(=O)NCc3ccccc3)ccc2n1` had a pIC50 in test [1] below 3.46. Still for that read-out and setting: for `Cc1ccc2cc(NC(=O)Nc3ccc4nc(C)ccc4c3)ccc2n1` the value was below 3.84; for `Cc1cc(N)c2cc(NC(=O)c3ccc4ccccc4c3)ccc2n1`, 4.04; for `CCCC(=O)Nc1ccc2nc(C)cc(N)c2c1`, below 3.39. On to `CCCCCCCCNc1cc(C)nc2ccc(NC(=O)/C=C/c3ccccc3Cl)cc12`, for which the pIC50 in test [1] is below 3.65. Compound `CCCCCCCCNC(=O)c1ccc2nc(C)cc(N)c2c1` showed a pIC50 in test [1] below 3.50. On Myeloperoxidase, `Cc1cc(NCc2ccccc2)c2cc(NC(=O)/C=C/c3ccccc3Cl)ccc2n1` gave a pEC50 of 4.93. Moreover, the EC50 in the test listed under Homo sapiens [2] and in the test listed under Homo sapiens [3] was below 3 mg/L each time. For the same compound, the pIC50 in test [1] is below 3.63. `Cc1cc(N)c2cc(NC(=O)/C=C/c3cccc(C(F)(F)F)c3)ccc2n1`: the pIC50 in test [1] was 4.97.

On to `Cc1cc(NCc2ccccc2)c2cc(N)ccc2n1`, for which the pIC50 in test [1] is below 3.42. Turning to `Cc1cc(N)c2cc(NC(=O)/C=C/c3ccccc3Cl)ccc2n1`, the concentration for a half-maximal effect (EC50) in the test filed under Homo sapiens [2] was found to be 4 mg/L (≈ 11.8 µM); in the test filed under Homo sapiens [3], 5 mg/L (≈ 14.8 µM). Further, in test [1], the pIC50 is 4.45. For `COc1cc(C)nc2ccc(NC(=O)/C=C/c3ccccc3Cl)cc12`, the pIC50 in test [1] is below 3.85. The same measure, in the same setting: as for `Cc1cc(N)c2cc(NC(=O)CCCCCCCCC(=O)Nc3ccc4nc(C)cc(N)c4c3)ccc2n1`, the figure is below 4.01.

In the case of `Cc1cc(N)c2cc(NC(=O)/C=C/c3c(F)c(F)c(F)c(F)c3F)ccc2n1`, in test [4], the IC50 result is reported as “Not Active”.

For the compound `Cc1cc(N)c2cc(NC(=O)CC(=O)Nc3ccc4nc(C)cc(N)c4c3)ccc2n1`, the pIC50 in test [1] was 4.36.

Turning to `Cc1cc(N)c2cc(NC(=O)/C=C/c3ccc(C(F)(F)F)cc3)ccc2n1`, the pIC50 in test [1] is 4.72. This pIC50 is 0.36 log units higher than that of the compound before.

In the case of `Cc1cc(N)c2cc(NC(=O)c3ccccc3)ccc2n1`, the pIC50 in test [1] is below 3.44.

For the compound `Cc1cc(N)c2cc(N)ccc2n1`, the pIC50 in test [1] was below 3.24. With `Cc1cc(N)c2cc(NC(=O)/C=C/c3c(Cl)cccc3Cl)ccc2n1`, the EC50 in the test listed under Homo sapiens [2] and in the test listed under Homo sapiens [3] was 4 mg/L (≈ 10.7 µM) each time. The compound further gave a pIC50 in test [1] of 4.67. The compound `Cc1cc(N)c2cc(NC(=O)/C=C/c3ccccc3)ccc2n1` gave a pIC50 in test [1] of 4.00. The same measure, in the same setting: for `Cc1cc(N)c2cc(NC(=O)CCc3ccccc3)ccc2n1` the value was below 3.48. In test [1], `CCCCCCCC(=O)Nc1ccc2nc(C)cc(N)c2c1` gave a negative-log IC50 (pIC50) of 4.00. Still for that read-out and setting: for `Cc1cc(NCc2ccccc2)c2cc(NC(=O)/C=C/c3ccccc3C(F)(F)F)ccc2n1` the value was below 3.66. In the test filed under Homo sapiens [2], `Cc1cc(N)c2cc(NC(=O)Nc3ccc4nc(C)cc(N)c4c3)ccc2n1` [AMINOQUINURIDE] had an EC50 of 15 mg/L (≈ 40.3 µM). The same compound gave a pIC50 in test [1] of 5.05.

These data come from ChEMBL document CHEMBL1126141, “Substituted 4,6-diaminoquinolines as inhibitors of C5a receptor binding” (J Med Chem, 1992).
